Converted amounts (≈) assume the structure as drawn. The source made the active and inactive calls. The calls are words filed in the database; no cut-off is given here.
Assays:
[1] = tested on: Escherichia coli; experiment: Antimicrobial activity against Escherichia coli INCQS 00033 ATCC 25922 assessed as zone of inhibition at 5 mg/ml after 18 to 24 hrs by disc diffusion method; format: functional; conditions: ATCC 25922 INCQS 00033, read-out: IZ
[2] = tested on: Staphylococcus simulans; experiment: Bactericidal activity against Staphylococcus simulans INCQS 00254 ATCC 27851 at 256 ug/ml incubated for 24 hrs followed by transfer of microbial suspension to agar plates and measured after 24 hrs post transfer by resazurin dye-based colorimetric analysis; format: functional, organism-based
Procedure, shortened: (§1)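 For MBC, 10 µL from each clear MIC well was plated on agar and incubated 24 h at 37°C. MBC is the minimum concentration inhibiting 99.9% of growth. […] Triplicate.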

[3] = tested on: Escherichia coli; experiment: Antimicrobial activity against Escherichia coli INCQS 00033 ATCC 25922 at 256 ug/ml after 24 hrs by microdilution assay; format: functional, organism-based; conditions: ATCC 25922 INCQS 00033
[4] = tested on: Staphylococcus aureus; experiment: Antimicrobial activity against methicillin-resistant Staphylococcus aureus BMB9393 at 256 ug/ml after 24 hrs by microdilution assay; format: functional, organism-based
[5] = tested on: Enterococcus faecalis; experiment: Antimicrobial activity against Enterococcus faecalis INCQS 00234 ATCC 29212 assessed as zone of inhibition at 5 mg/ml after 18 to 24 hrs by disc diffusion method; format: functional; conditions: ATCC 29212 INCQS 00234, read-out: IZ
[6] = tested on: Staphylococcus epidermidis; experiment: Bactericidal activity against Staphylococcus epidermidis INCQS 00016 ATCC 12228 incubated for 24 hrs followed by transfer of microbial suspension to agar plates and measured after 24 hrs post transfer by resazurin dye-based colorimetric analysis; format: functional; conditions: ATCC 12228 INCQS 00016, 24 h, read-out: MBC99.9; procedure, shortened: as §1
[7] = tested on: Staphylococcus simulans; experiment: Antimicrobial activity against Staphylococcus simulans INCQS 00254 ATCC 27851 at 256 ug/ml after 24 hrs by microdilution assay; format: functional, organism-based
[8] = tested on: Staphylococcus epidermidis; experiment: Antimicrobial activity against Staphylococcus epidermidis INCQS 00016 ATCC 12228 after 24 hrs by microdilution assay; format: functional; conditions: ATCC 12228 INCQS 00016, 24 h
[9] = Hemolytic activity against human erythrocytes assessed as hemolysis at 200 ug/ml after 3 hrs by spectrophotometric analysis relative to control; format: ADME, cell-based, Erythrocyte; conditions: read-out: Activity
Procedure, shortened: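 Erythrocytes collected in citrate tubes, washed three times with PBS pH 7.4 by centrifugation and resuspended in PBS. Incubated with compounds at 200 µg/mL for 3 h at 37°C. Released hemoglobin was read in the supernatant at 545 nm against 1% Triton X-100 (complete lysis) and 1% DMSO (negative control). Below 10% hemolysis was taken as hemocompatible. Three independent experiments.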

[10] = tested on: Klebsiella pneumoniae; experiment: Antimicrobial activity against Klebsiella pneumoniae INCQS 00083 ATCC 4352 assessed as zone of inhibition at 5 mg/ml after 18 to 24 hrs by disc diffusion method; format: functional; conditions: read-out: IZ
[11] = tested on: Staphylococcus aureus; experiment: Antimicrobial activity against Staphylococcus aureus INCQS 00015 ATCC 25923 assessed as zone of inhibition at 5 mg/ml after 18 to 24 hrs by disc diffusion method; format: functional; conditions: read-out: IZ
[12] = tested on: Pseudomonas aeruginosa; experiment: Bactericidal activity against Pseudomonas aeruginosa INCQS 00099 ATCC 27853 at 256 ug/ml incubated for 24 hrs followed by transfer of microbial suspension to agar plates and measured after 24 hrs post transfer by resazurin dye-based colorimetric analysis; format: functional, organism-based; procedure, shortened: as §1
[13] = tested on: Staphylococcus aureus; experiment: Antimicrobial activity against methicillin-resistant Staphylococcus aureus BMB9393 assessed as zone of inhibition at 5 mg/ml after 18 to 24 hrs by disc diffusion method; format: functional; conditions: read-out: IZ
[14] = tested on: Pseudomonas aeruginosa; experiment: Antimicrobial activity against Pseudomonas aeruginosa INCQS 00099 ATCC 27853 assessed as zone of inhibition at 5 mg/ml after 18 to 24 hrs by disc diffusion method; format: functional; conditions: read-out: IZ
[15] = tested on: Staphylococcus simulans; experiment: Antimicrobial activity against Staphylococcus simulans INCQS 00254 ATCC 27851 assessed as zone of inhibition at 5 mg/ml after 18 to 24 hrs by disc diffusion method; format: functional; conditions: read-out: IZ
[16] = tested on: Staphylococcus epidermidis; experiment: Antimicrobial activity against Staphylococcus epidermidis INCQS 00016 ATCC 12228 assessed as zone of inhibition at 5 mg/ml after 18 to 24 hrs by disc diffusion method; format: functional; conditions: ATCC 12228 INCQS 00016, read-out: IZ
[17] = tested on: Staphylococcus aureus; experiment: Bactericidal activity against methicillin-resistant Staphylococcus aureus BMB9393 at 256 ug/ml incubated for 24 hrs followed by transfer of microbial suspension to agar plates and measured after 24 hrs post transfer by resazurin dye-based colorimetric analysis; format: functional, organism-based
Procedure, shortened: (§2)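 From MIC wells with no visible growth, 10 µL is transferred to agar plates and incubated 24 h at 37°C. MBC is the minimum concentration inhibiting 99.9% of growth. […] Triplicate.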

[18] = tested on: Staphylococcus epidermidis; experiment: Ratio of MBC99.9 to MIC for Staphylococcus epidermidis INCQS 00016 ATCC 12228; format: functional, ATCC 12228 INCQS 00016
Procedure, shortened: (§3)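 MBC/MIC ratio from the 24 h, 37°C microdilution MIC and the agar-plating MBC (99.9% growth inhibition). A ratio ≤2 was classed as bactericidal and ≥4 as bacteriostatic.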

[19] = tested on: Staphylococcus aureus; experiment: Bactericidal activity against Staphylococcus aureus INCQS 00015 ATCC 25923 at 256 ug/ml incubated for 24 hrs followed by transfer of microbial suspension to agar plates and measured after 24 hrs post transfer by resazurin dye-based colorimetric analysis; format: functional, organism-based; procedure, shortened: as §1
[20] = tested on: Proteus mirabilis; experiment: Antimicrobial activity against Proteus mirabilis INCQS 00095 ATCC 15290 assessed as zone of inhibition at 5 mg/ml after 18 to 24 hrs by disc diffusion method; format: functional; conditions: read-out: IZ
[21] = tested on: Pseudomonas aeruginosa; experiment: Antimicrobial activity against Pseudomonas aeruginosa INCQS 00099 ATCC 27853 at 256 ug/ml after 24 hrs by microdilution assay; format: functional, organism-based
[22] = tested on: Escherichia coli; experiment: Bactericidal activity against Escherichia coli INCQS 00033 ATCC 25922 at 256 ug/ml incubated for 24 hrs followed by transfer of microbial suspension to agar plates and measured after 24 hrs post transfer by resazurin dye-based colorimetric analysis; format: functional, organism-based; conditions: ATCC 25922 INCQS 00033; procedure, shortened: as §1
[23] = tested on: Staphylococcus aureus; experiment: Antimicrobial activity against Staphylococcus aureus INCQS 00015 ATCC 25923 at 256 ug/ml after 24 hrs by microdilution assay; format: functional, organism-based
[24] = tested on: Staphylococcus simulans; experiment: Antimicrobial activity against Staphylococcus simulans INCQS 00254 ATCC 27851 after 24 hrs by microdilution assay; format: functional; conditions: INCQS 00254 ATCC 27851, 24 h
[25] = tested on: Staphylococcus simulans; experiment: Bactericidal activity against Staphylococcus simulans INCQS 00254 ATCC 27851 incubated for 24 hrs followed by transfer of microbial suspension to agar plates and measured after 24 hrs post transfer by resazurin dye-based colorimetric analysis; format: functional; conditions: INCQS 00254 ATCC 27851, 24 h, read-out: MBC99.9; procedure, shortened: as §1
[26] = tested on: Staphylococcus aureus; experiment: Ratio of MBC99.9 to MIC for Staphylococcus aureus INCQS 00015 ATCC 25923; format: functional; procedure, shortened: as §3
[27] = tested on: Staphylococcus simulans; experiment: Ratio of MBC99.9 to MIC for Staphylococcus simulans INCQS 00254 ATCC 27851; format: functional; procedure, shortened: as §3
[28] = tested on: Staphylococcus aureus; experiment: Bactericidal activity against Staphylococcus aureus INCQS 00015 ATCC 25923 incubated for 24 hrs followed by transfer of microbial suspension to agar plates and measured after 24 hrs post transfer by resazurin dye-based colorimetric analysis; format: functional; conditions: INCQS 00015 ATCC 25923, 24 h, read-out: MBC99.9; procedure, shortened: as §2
[29] = tested on: Staphylococcus aureus; experiment: Antimicrobial activity against Staphylococcus aureus INCQS 00015 ATCC 25923 after 24 hrs by microdilution assay; format: functional; conditions: INCQS 00015 ATCC 25923, 24 h

SMILES | zone of inhibition at 5000 µg/mL [1] [mm] | Activity [2] | Activity [3] | Activity [4] | zone of inhibition at 5000 µg/mL [5] [mm] | MBC [6] [µg/mL] | MIC [8] [µg/mL] | hemolysis at 3 h, 200 ug/ml [9] [%] | zone of inhibition at 5000 µg/mL [10] [mm] | zone of inhibition at 5000 µg/mL [11] [mm] | Activity [12] | zone of inhibition at 5000 µg/mL [13] [mm] | zone of inhibition at 5000 µg/mL [14] [mm] | zone of inhibition at 5000 µg/mL [15] [mm] | zone of inhibition at 5000 µg/mL [16] [mm] | Activity [17] | Ratio [18] | zone of inhibition at 5000 µg/mL [20] [mm] | Activity [21] | Activity [22] | also measured
COC(=O)c1c(C)nc(C)c2c1C(=O)C(Br)=C(NC[C@H]1O[C@@H]3OC(C)(C)O[C@@H]3[C@H]1O)C2=O | 0 | inactive | inactive | inactive | 0 | 64 (≈ 125 µM) | 64 (≈ 125 µM) | < 10 | 0 | 0 | inactive | 0 | 0 | 0 | 7 | inactive | 1 | 0 | inactive | inactive | Activity [7]: inactive; Activity [19]: inactive; Activity [23]: inactive
COC(=O)c1c(C)nc(C)c2c1C(=O)C(Cl)=C(NC[C@H]1O[C@@H]3OC(C)(C)O[C@@H]3[C@H]1O)C2=O | 0 | inactive | inactive | inactive | 0 | 32 (≈ 68.5 µM) | 32 (≈ 68.5 µM) | 10.1 to 14.4 | 0 | 0 | inactive | 0 | 0 | 0 | 8 | inactive | 1 | 0 | inactive | inactive | Activity [7]: inactive; Activity [19]: inactive; Activity [23]: inactive
COC(=O)c1c(C)nc(C)c2c1C(=O)C=C(NC[C@H]1O[C@@H]3OC(C)(C)O[C@@H]3[C@H]1O)C2=O | 0 | inactive | inactive | inactive | 0 | 256 (≈ 592 µM) | 256 (≈ 592 µM) | < 10 | 0 | 0 | inactive | 0 | 0 | 0 | 10 | inactive | 1 | 0 | inactive | inactive | Activity [7]: inactive; Activity [19]: inactive; Activity [23]: inactive
CN[C@H](CC(C)C)C(=O)N[C@H]1C(=O)N[C@@H](CC(N)=O)C(=O)N[C@H]2C(=O)N[C@H]3C(=O)N[C@H](C(=O)N[C@H](C(=O)O)c4cc(O)cc(O)c4-c4cc3ccc4O)[C@H](O)c3ccc(c(Cl)c3)Oc3cc2cc(c3O[C@@H]2O[C@H](CO)[C@@H](O)[C@H](O)[C@H]2O[C@H]2C[C@](C)(N)[C@H](O)[C@H](C)O2)Oc2ccc(cc2Cl)[C@H]1O [VANCOMYCIN] |  |  |  |  | 16 |  |  |  |  | 16 |  | 14 |  | 16 | 15 |  |  |  |  |  | MIC [24]: 2 µg/mL (≈ 1.38 µM)
COC(=O)c1c(C)nc(C)c2c1C(=O)C=C(NC[C@H]1O[C@@H]3OC(C)(C)O[C@@H]3[C@H]3OC(C)(C)O[C@H]31)C2=O | 0 | inactive | inactive | inactive | 0 | 256 (≈ 509 µM) | 256 (≈ 509 µM) | < 10 | 0 | 0 | inactive | 0 | 0 | 0 | 9 | inactive | 1 | 0 | inactive | inactive | Activity [7]: inactive; Activity [19]: inactive; Activity [23]: inactive
COC(=O)c1c(C)nc(C)c2c1C(=O)C(Cl)=C(N)C2=O | 0 |  | inactive | inactive | 0 | 32 (≈ 109 µM) | 32 (≈ 109 µM) | 10.1 to 14.4 | 0 | 15 | inactive | 12 | 0 | 16 | 18 | inactive | 1 | 0 | inactive | inactive | MBC [25]: 32 µg/mL (≈ 109 µM); Ratio [26]: 1; Ratio [27]: 1; MBC [28]: 64 µg/mL (≈ 217 µM); MIC [24]: 32 µg/mL (≈ 109 µM); MIC [29]: 64 µg/mL (≈ 217 µM)

Reference: ChEMBL document CHEMBL4270541, “Synthesis and antimicrobial evaluation of amino sugar-based naphthoquinones and isoquinoline-5,8-diones and their halogenated compounds” (Eur J Med Chem, 2018)
